Tests used:
[1] = substrate: Cc1cc(=O)oc2cc(NC(=O)[C@@H]3CCCN3C(=O)CNC(=O)OCc3ccccc3)ccc12; assay: Activity of POP in human HCEC cell extracts incubated for 30 mins by fluorimetric assay
Procedure, shortened: (§1)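 Confluent cell monolayers lysed in PBS with 0.1% Triton X-100. Increasing Z-Gly-Pro-AMC concentrations added; fluorescence increase (ex/em 360/460 nm) recorded for 30 min at 37 °C. KM read graphically from a double-reciprocal Michaelis–Menten plot.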

[2] = substrate: Cc1cc(=O)oc2cc(NC(=O)[C@@H]3CCCN3C(=O)CNC(=O)OCc3ccccc3)ccc12; assay: Activity of human recombinant POP incubated for 30 mins by fluorimetric assay
Procedure, shortened: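 Recombinant human POP/PREP stock diluted in PBS containing 1 mg/mL BSA. Increasing Z-Gly-Pro-AMC concentrations added; fluorescence (ex/em 360/460 nm) followed for 30 min at 37 °C. KM determined graphically from a double-reciprocal Michaelis–Menten plot.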

[3] = substrate: Cc1cc(=O)oc2cc(NC(=O)[C@@H]3CCCN3C(=O)CNC(=O)OCc3ccccc3)ccc12; assay: Activity of POP in human LN229 cell extracts incubated for 30 mins by fluorimetric assay; procedure, shortened: as §1
[4] = substrate: Cc1cc(=O)oc2cc(NC(=O)[C@@H]3CCCN3C(=O)CNC(=O)OCc3ccccc3)ccc12; assay: Activity of POP in human LNZ308 cell extracts incubated for 30 mins by fluorimetric assay; procedure, shortened: as §1
[5] = substrate: Cc1cc(=O)oc2cc(NC(=O)[C@@H]3CCCN3C(=O)CNC(=O)OCc3ccccc3)ccc12; assay: Activity of POP in human LN18 cell extracts incubated for 30 mins by fluorimetric assay; procedure, shortened: as §1

B1: Prolyl endopeptidase (Homo sapiens), P48147 (protein)
chain: MLSLQYPDVYRDETAVQDYHGHKICDPYAWLEDPDSEQTKAFVEAQNKITVPFLEQCPIRGLYKERMTELYDYPKYSCHFKKGKRYFYFYNTGLQNQRVLYVQDSLEGEARVFLDPNILSDDGTVALRGYAFSEDGEYFAYGLSASGSDWVTIKFMKVDGAKELPDVLERVKFSCMAWTHDGKGMFYNSYPQQDGKSDGTETSTNLHQKLYYHVLGTDQSEDILCAEFPDEPKWMGGAELSDDGRYVLLSIREGCDPVNRLWYCDLQQESSGIAGILKWVKLIDNFEGEYDYVTNEGTVFTFKTNRQSPNYRVINIDFRDPEESKWKVLVPEHEKDVLEWIACVRSNFLVLCYLHDVKNILQLHDLTTGALLKTFPLDVGSIVGYSGQKKDTEIFYQFTSFLSPGIIYHCDLTKEELEPRVFREVTVKGIDASDYQTVQIFYPSKDGTKIPMFIVHKKGIKLDGSHPAFLYGYGGFNISITPNYSVSRLIFVRHMGGILAVANIRGGGEYGETWHKGGILANKQNCFDDFQCAAEYLIKEGYTSPKRLTINGGSNGGLLVAACANQRPDLFGCVIAQVGVMDMLKFHKYTIGHAWTTDYGCSDSKQHFEWLVKYSPLHNVKLPEADDIQYPSMLLLTADHDDRVVPLHSLKFIATLQYIVGRSRKQSNPLLIHVDTKAGHGAGKPTAKVIEEVSDMFAFIARCLNVDWIP
B1 gave a Km [1] of 7 µM, a Km [2] of 8.5 µM and a Km [3] of 6.7 µM. The Km [4] was 8.1 µM and the Km [5] was 8.5 µM.
